From ChEMBL document CHEMBL1137438, “Small conformationally restricted piperidine N-arylsulfonamides as orally active gamma-secretase inhibitors” (Bioorg Med Chem Lett, 2007)

Columns and labels:
Mus musculus [1] = assay: Plasma A-beta-40 level in Tg CRND8 mouse at 30 mg/kg, sc after 3 hrs; format: functional; details: route subcutaneous
Outline: (§1)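 Tg CRND8 transgenic mice, acute single dose of 30 mpk, oral or sub-cutaneous. Plasma Aβ40 measured 3 h after dosing and expressed as % reduction.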

[2] = AUC in rat at 10 mg/kg, po after 0 to 6 hrs; format: ADME, organism-based; design: time < 6 hr, dose 10 mg/kg, route oral; details: plasma
Mus musculus [3] = assay: Plasma A-beta-40 level in Tg CRND8 mouse at 30 mg/kg, po after 3 hrs; format: functional; outline: as §1

Compound	Activity (Mus musculus [1]) [%]	AUC at 6 h [2] [ng·h/mL]	Activity (Mus musculus [3]) [%]
CC[C@@H]1CCC[C@H](C2(OC(=O)N3CCN(C(C)(C)CO)CC3)CC2)N1S(=O)(=O)c1ccc(F)cc1 (racemic)	59	405	
CC[C@@H]1CCC[C@H](C2(OC(=O)N3CCC(CCO)(OC)CC3)CC2)N1S(=O)(=O)c1ccc(Cl)cc1 (racemic)		81	
CC[C@@H]1CCC[C@H](C2(OC(=O)N3CCC(N4CCCCC4)CC3)CC2)N1S(=O)(=O)c1cc(F)cc(F)c1 (racemic)		296	
CC[C@@H]1CCC[C@H](C2(OC(=O)N3CC4CCC(C3)N4CCO)CC2)N1S(=O)(=O)c1ccc(F)cc1 (mixture of isomers)		1780	
CC[C@@H]1CCC[C@H](C2(OC(=O)N3CC4CCC(C3)N4CCO)CC2)N1S(=O)(=O)c1ccc(F)c(F)c1 (mixture of isomers)		1330	
CC[C@@H]1CCC[C@H](C2(OC(=O)N3CCN(CCO)C[C@@H]3C)CC2)N1S(=O)(=O)c1ccc(Cl)cc1 (racemic)		3410	
CC[C@@H]1CCC[C@H](C2(OC(=O)N3CCN(C(C)(C)CO)CC3)CC2)N1S(=O)(=O)c1ccc(Cl)cc1 (racemic)	91	892	96
CC[C@@H]1CCC[C@H](C2(OC(=O)N3CC4CCC(C3)N4CCO)CC2)N1S(=O)(=O)c1ccc(Cl)cc1 (mixture of isomers)	85	939	
CC[C@@H]1CCC[C@H](C2(OC(=O)N3CCN(CCO)[C@@H](C)C3)CC2)N1S(=O)(=O)c1ccc(Cl)cc1 (racemic)		1870	
